Measurements as given in PMC4651821 (Clinical & experimental metastasis, 2015).
Read-outs that look alike come from different tables or passages of the source.

Experiments:
TOV21G tumors [1] = assay: OXA-11 with cisplatin in TOV21G tumors in nude mice; assay type: in vivo; conditions: cisplatin given alone, 5 mg/kg
FAK [2] = molecular target: T1, FAK (Homo sapiens, UniProt Q05397); assay: FAK Omnia Kinase Assay; conditions: read-out: biochemical IC50 for FAK inhibition
How it was run: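 GST-tagged full-length FAK phosphorylated a sulfonamido-oxine (SOX)-containing peptide substrate, read by chelation-enhanced fluorescence (Omnia). Test compound was run as an 11-point threefold serial dilution at final 0.17–10,000 nM or 0.12–7250 nM, in triplicate. IC50 was derived from the curves.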

FAK [3] = molecular target: T1, FAK; assay: Kinase Profiling System with ADP-Glo Kinase Assay, 192 kinases; assay type: biochemical; conditions: OXA-11 concentration of 100 nM
FAK [4] = molecular target: T1, FAK; assay: Cell-based kinase assay in cell lysates
PYK2 = PYK2 (Homo sapiens, UniProt Q14289); assay: Cell-based kinase assay in cell lysates
PYK2, sequence (Q14289 whole entry): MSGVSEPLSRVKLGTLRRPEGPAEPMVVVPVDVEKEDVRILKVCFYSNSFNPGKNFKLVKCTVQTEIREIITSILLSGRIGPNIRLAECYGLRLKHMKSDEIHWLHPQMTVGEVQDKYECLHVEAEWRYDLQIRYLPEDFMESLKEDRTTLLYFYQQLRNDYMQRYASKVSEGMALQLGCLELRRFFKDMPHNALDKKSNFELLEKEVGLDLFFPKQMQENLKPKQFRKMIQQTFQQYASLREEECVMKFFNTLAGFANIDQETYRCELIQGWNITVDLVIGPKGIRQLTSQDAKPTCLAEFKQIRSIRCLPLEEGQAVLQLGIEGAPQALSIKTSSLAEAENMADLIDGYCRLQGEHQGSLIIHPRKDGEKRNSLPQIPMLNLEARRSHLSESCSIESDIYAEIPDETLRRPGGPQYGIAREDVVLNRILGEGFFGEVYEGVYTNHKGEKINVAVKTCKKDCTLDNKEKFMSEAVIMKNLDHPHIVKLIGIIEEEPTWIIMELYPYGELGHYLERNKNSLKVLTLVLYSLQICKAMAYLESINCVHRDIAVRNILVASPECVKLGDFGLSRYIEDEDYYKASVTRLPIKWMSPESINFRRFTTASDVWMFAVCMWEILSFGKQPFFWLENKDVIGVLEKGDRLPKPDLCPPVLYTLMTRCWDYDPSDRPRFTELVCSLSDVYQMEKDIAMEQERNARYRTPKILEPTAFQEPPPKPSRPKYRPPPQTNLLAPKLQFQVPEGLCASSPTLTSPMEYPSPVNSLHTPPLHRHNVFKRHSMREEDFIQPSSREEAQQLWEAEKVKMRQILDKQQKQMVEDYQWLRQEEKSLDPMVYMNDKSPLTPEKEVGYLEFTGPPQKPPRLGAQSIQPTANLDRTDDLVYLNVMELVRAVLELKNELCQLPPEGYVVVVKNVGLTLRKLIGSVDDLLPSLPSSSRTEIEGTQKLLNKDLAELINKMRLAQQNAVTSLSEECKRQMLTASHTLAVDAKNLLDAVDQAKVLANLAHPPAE

Insulin receptor = Insulin receptor (Homo sapiens, UniProt P06213); assay: Cell-based kinase assay in cell lysates
SRC = SRC (Homo sapiens, UniProt P12931); assay: Cell-based kinase assay in cell lysates
SRC, sequence (P12931 whole entry): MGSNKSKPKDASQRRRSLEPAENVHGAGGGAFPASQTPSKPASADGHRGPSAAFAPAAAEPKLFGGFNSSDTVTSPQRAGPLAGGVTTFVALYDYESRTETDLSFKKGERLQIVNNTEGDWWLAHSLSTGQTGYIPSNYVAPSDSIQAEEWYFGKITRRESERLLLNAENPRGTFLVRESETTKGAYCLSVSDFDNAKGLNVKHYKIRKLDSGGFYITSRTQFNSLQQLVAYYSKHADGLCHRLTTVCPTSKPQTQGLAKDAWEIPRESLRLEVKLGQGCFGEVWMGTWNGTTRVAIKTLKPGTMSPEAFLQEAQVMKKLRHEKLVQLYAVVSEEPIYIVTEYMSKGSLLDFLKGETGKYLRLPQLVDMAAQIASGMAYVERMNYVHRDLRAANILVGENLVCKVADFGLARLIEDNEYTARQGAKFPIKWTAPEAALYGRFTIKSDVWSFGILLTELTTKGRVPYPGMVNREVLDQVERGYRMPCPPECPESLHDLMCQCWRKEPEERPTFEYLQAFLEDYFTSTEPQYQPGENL

FAK [5] = molecular target: FAK (Mus musculus, UniProt P34152); assay: Cellular mechanistic FAK inhibition, 4T1 cell lysates; assay type: cell-based; conditions: read-out: OXA-11 IC50 (nM) for FAK, 4T1 mammary carcinoma cells
FAK (Mus musculus, UniProt P34152), sequence (P34152 whole entry): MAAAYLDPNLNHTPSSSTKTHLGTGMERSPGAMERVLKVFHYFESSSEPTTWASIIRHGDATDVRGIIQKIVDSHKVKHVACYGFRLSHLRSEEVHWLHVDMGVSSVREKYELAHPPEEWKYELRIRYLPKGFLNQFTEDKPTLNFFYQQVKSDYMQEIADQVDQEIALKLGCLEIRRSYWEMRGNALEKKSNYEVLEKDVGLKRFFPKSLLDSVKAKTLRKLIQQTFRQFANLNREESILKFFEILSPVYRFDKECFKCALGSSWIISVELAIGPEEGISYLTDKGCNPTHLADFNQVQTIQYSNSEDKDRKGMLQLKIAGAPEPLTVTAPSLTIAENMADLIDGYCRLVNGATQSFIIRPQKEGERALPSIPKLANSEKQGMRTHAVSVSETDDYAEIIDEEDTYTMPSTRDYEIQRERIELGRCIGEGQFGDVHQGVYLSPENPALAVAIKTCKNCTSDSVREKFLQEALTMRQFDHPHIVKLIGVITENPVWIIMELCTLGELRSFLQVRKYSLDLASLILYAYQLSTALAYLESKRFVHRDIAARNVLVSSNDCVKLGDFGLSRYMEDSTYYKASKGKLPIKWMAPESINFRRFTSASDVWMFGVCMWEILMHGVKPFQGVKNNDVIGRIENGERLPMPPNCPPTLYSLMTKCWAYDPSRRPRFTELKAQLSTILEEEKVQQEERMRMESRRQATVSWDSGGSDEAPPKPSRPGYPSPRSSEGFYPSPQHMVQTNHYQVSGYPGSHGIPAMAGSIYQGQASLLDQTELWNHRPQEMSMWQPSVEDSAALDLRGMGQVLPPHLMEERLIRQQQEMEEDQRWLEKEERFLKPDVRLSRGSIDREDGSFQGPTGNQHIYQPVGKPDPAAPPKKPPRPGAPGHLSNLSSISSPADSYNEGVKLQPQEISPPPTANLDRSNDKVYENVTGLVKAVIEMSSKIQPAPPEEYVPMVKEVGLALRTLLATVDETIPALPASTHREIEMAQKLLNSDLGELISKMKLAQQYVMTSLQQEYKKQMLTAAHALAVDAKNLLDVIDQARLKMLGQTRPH

FAK [6] = molecular target: FAK (Rattus norvegicus, UniProt O35346); assay: Cellular mechanistic FAK inhibition, RMC cell lysates; assay type: cell-based; conditions: read-out: OXA-11 IC50 (nM) for FAK, RMC kidney mesangial cells
FAK [7] = molecular target: T1, FAK; assay: Cellular mechanistic FAK inhibition, MDA-MB-361 cell lysates; assay type: cell-based; conditions: read-out: OXA-11 IC50 (nM) for FAK, MDA-MB-361 breast adenocarcinoma metastasis cells
FAK [8] = assay: Cellular mechanistic FAK inhibition, MDCK cell lysates; assay type: cell-based; conditions: read-out: OXA-11 IC50 (nM) for FAK, Dog, MDCK kidney epithelial cells
FAK [9] = assay: Cellular mechanistic FAK inhibition, CMMT cell lysates; assay type: cell-based; conditions: read-out: OXA-11 IC50 (nM) for FAK, Monkey, CMMT mammary gland epithelial cells
pFAK [Y397] [10] = molecular target: T2, pFAK [Y397] (Homo sapiens, UniProt Q05397); assay: pFAK [Y397] sandwich ELISA in IGROV1 cells; assay type: cell-based; conditions: read-out: IC50 of pFAK [Y397] inhibition; IGROV1 ovarian cancer cells in vitro
T2 sequence (Q05397 whole entry): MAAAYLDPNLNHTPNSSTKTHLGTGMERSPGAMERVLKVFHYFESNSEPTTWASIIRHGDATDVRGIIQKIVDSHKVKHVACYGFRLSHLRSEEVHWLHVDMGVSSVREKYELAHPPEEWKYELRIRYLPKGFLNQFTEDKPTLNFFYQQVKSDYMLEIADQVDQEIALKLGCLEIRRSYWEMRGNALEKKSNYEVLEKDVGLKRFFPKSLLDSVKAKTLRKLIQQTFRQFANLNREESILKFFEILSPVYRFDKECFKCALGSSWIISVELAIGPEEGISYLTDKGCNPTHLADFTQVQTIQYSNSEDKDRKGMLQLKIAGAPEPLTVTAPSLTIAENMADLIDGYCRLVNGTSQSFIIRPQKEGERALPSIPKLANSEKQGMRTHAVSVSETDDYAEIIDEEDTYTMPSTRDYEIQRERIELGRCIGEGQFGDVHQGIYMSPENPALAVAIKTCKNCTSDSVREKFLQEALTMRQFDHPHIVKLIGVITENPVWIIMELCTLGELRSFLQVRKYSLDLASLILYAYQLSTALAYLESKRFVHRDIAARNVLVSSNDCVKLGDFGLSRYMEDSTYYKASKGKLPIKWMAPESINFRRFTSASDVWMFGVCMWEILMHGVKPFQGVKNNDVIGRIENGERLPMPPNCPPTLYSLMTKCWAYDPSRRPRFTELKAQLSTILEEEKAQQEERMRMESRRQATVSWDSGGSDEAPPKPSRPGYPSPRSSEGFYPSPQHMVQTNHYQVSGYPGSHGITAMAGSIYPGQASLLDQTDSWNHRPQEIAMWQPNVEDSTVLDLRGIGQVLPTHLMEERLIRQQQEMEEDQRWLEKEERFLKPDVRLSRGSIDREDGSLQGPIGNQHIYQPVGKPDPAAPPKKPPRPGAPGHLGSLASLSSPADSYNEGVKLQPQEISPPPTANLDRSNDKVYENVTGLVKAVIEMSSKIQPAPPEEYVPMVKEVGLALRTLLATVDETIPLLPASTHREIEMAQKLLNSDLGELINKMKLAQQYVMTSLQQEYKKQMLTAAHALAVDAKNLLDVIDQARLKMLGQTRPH

TOV21G cells [11] = assay: Apoptosis, caspase 3/7 activity; assay type: cell-based, human; conditions: read-out: EC50 promotion of apoptosis, 3-D culture
IGROV1 cells [12] = assay: Apoptosis, caspase 3/7 activity; assay type: cell-based, human; conditions: read-out: EC50 promotion of apoptosis, 3-D culture
TOV21G tumors [13] = assay: Tumor growth inhibition, TOV21G xenografts in nude mice; assay type: in vivo, mouse
How it was run: (§1)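 TOV21G or MDA-MB-361 cells were implanted subcutaneously in athymic nude mice and grown to a standardized size (n = 8 per group). Test compound was given daily by gavage at 20–120 mg/kg for 3 weeks. Tumor size was measured and body weight recorded during treatment.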

pFAK [Y397] [14] = molecular target: T2, pFAK [Y397]; assay: PK/PD of pFAK [Y397] inhibition in xenograft tumors; assay type: in vivo, mouse
How it was run: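 TOV21G cells were implanted subcutaneously in athymic nude mice and grown to a standardized size. Mice got a single gavage dose of test compound (40–120 mg/kg in 20 % Trappsol) or vehicle. From 2 to 24 h later, tumor pFAK [Y397] was measured by ELISA alongside plasma drug levels. Time points were 4, 8 and 24 h after 80 or 120 mg/kg.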

MDA-MB-361 breast tumors = assay: Tumor growth inhibition, MDA-MB-361 xenografts in mice; assay type: in vivo, mouse
How it was run: as §1

[15] = Tolerability in xenograft-bearing athymic nude mice; assay type: in vivo, mouse; conditions: 20–120 mg/kg daily for 3 weeks
How it was run: as §1

[16] = Tolerability / maximum tolerated dose in RIP-Tag2 mice; assay type: in vivo
pFAK [Y397] [17] = molecular target: T3, pFAK [Y397] (Mus musculus, UniProt P34152); assay: pFAK [Y397] ELISA in RIP-Tag2 tumors; assay type: in vivo; conditions: 4 h after a single 40-mg/kg dose
T3 sequence (P34152 whole entry, the tested form may be a part): as the sequence (P34152 whole entry) above
How it was run: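 14-week-old RIP-Tag2 mice received no treatment, one 40 mg/kg dose of test compound, or 20 % Trappsol, 4 or 8 h before sampling. Mice were perfused with PBS, and tumors were removed and frozen. Total FAK and pFAK [Y397] were measured by ELISA, with pancreas of RIP-Tag2-negative littermates as control; n = 4–12 per group.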

pFAK [Y397] [18] = molecular target: T3, pFAK [Y397]; assay: pFAK [Y397] immunohistochemistry in RIP-Tag2 liver and tumors; assay type: in vivo; conditions: 2 h after one 20-mg/kg dose
pFAK [Y861] = pFAK [Y861] (Mus musculus, UniProt P34152); assay: pFAK [Y861] immunohistochemistry in RIP-Tag2 liver and tumors; assay type: in vivo; conditions: for reduction of pFAK [Y861] staining in liver sinusoids: RIP-Tag2 mice
pFAK [Y861], sequence (P34152 whole entry, the tested form may be a part): as the sequence (P34152 whole entry) above
How it was run: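 RIP-Tag2 mice got one 20 mg/kg dose of test compound or 20 % Trappsol. pFAK [Y861] immunofluorescence was examined in liver sinusoids and tumors at 6 time points from 1 to 24 h (n = 4 mice per time point). Tissues were perfusion-fixed with 1 % PFA and frozen sections were stained; the time course gave a tissue half-life of inhibition.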

[19] = system: liver metastases of pancreatic neuroendocrine tumors; assay: Liver metastasis in RIP-Tag2 mice; assay type: in vivo, mouse
How it was run: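 RIP-Tag2 transgenic mice (C57BL/6 background) were treated for 3 weeks from age 14 weeks with vehicle (20 % Trappsol daily), test compound 20 mg/kg daily, anti-VEGFR-2 antibody DC101 1 mg ip twice weekly, or both. At 17 weeks, visible liver metastases were scored at autopsy. Micrometastases (≥2 adjacent SV40 T-antigen-positive cells) were counted and sized in two 80-μm liver sections per mouse; n = 19–24 per group.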

Aurora kinase A = Aurora kinase A (Homo sapiens, UniProt O14965)
Aurora kinase B = Aurora kinase B (Homo sapiens, UniProt Q96GD4)
KDR = KDR (Homo sapiens, UniProt P35968)
KDR, sequence (P35968 20-1356): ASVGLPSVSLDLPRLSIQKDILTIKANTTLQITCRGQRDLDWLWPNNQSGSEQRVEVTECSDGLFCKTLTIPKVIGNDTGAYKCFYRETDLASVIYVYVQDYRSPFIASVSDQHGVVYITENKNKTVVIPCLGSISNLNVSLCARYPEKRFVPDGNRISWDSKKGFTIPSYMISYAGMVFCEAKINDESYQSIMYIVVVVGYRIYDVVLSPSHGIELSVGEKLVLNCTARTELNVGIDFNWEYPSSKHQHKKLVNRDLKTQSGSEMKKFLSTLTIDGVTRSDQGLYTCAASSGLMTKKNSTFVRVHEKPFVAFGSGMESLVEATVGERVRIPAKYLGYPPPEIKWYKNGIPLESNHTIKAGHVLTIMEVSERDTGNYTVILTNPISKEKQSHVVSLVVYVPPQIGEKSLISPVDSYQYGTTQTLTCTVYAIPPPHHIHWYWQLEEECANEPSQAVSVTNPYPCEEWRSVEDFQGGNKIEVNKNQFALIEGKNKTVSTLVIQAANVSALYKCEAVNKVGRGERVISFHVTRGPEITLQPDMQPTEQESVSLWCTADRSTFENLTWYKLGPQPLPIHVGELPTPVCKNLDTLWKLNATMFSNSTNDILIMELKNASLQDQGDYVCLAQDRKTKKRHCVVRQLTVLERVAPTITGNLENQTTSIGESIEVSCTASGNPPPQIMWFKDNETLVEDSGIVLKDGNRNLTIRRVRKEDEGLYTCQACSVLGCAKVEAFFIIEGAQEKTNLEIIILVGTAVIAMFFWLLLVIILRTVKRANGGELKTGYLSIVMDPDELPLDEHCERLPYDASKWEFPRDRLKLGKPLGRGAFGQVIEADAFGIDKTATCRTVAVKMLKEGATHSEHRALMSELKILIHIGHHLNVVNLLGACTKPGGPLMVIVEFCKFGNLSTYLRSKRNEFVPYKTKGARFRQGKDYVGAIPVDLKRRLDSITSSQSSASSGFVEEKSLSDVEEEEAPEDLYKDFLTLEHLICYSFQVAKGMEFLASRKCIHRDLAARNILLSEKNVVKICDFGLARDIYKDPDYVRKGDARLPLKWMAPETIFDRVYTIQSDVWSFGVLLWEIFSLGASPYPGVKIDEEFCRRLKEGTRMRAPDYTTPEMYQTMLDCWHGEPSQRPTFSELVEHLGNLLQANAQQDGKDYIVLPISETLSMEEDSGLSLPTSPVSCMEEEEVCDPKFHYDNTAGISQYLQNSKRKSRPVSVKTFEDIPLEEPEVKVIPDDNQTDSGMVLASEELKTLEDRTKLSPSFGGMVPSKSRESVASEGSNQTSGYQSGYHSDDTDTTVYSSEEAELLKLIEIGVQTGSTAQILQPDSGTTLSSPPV

TOV21G cells [20] = conditions: read-out: EC50 inhibition of proliferation, 3-D culture, 7 days
IGROV1 cells [21] = conditions: read-out: EC50 inhibition of proliferation, 3-D culture, 7 days
[22] = system: eight human tumor cell lines; conditions: read-out: EC50 inhibition of proliferation in 3-D culture
[23] = cellular mechanistic IC50, TOV21G cells
[24] = TOV21G xenografts, 120 mg/kg daily

T1 sequence (Q05397 whole entry): as the sequence (Q05397 whole entry) above

Q: Which “effect on pFAK [Y397] in TOV21G-cell tumors” value (TOV21G tumors [1]) does the source give for N.N.[Cl][Pt][Cl] [cisplatin] here?
A: Its value is “increased pFAK [Y397]”.

Q: Which results are given for CCOP(=O)(Cc1ccc(Nc2ncc(C(F)(F)F)c(Nc3ccc([C@H]4CC[C@H](N5CCN(C)CC5)CC4)c4c3C(=O)N(C)C4)n2)c(OC)c1)OCC [OXA-11, diethyl (3-methoxy-4-{ [4-({2-methyl-7-[trans-4-(4-methylpiperazin-1-yl)cyclo-hexyl]-3-oxo-2,3-dihydro-1H-isoindol-4-yl}amino)-5-(tri-fluoromethyl)pyrimidin-2-yl]amino}benzyl) phosphonate]?
A: IC50 (FAK [2]): 0.0012 nM; inhibition of kinase in biochemical specificity screening (FAK [3]): more than 50%; Fold selectivity for FAK (FAK) (FAK [4]): 1×; Fold selectivity for FAK over PYK2 (PYK2; cell lysates): 8×; selectivity for FAK over PYK2 (PYK2; [23]): eightfold; IC50 (PYK2; read-out: OXA-11 IC50 (nM), PYK2, cellular mechanistic, cell lysates): 80 nM; Fold selectivity for FAK over Insulin receptor (Insulin receptor; cell lysates): >1000×; selectivity for FAK over insulin receptor (IR, INSR) (Insulin receptor; [23]): > 1000 fold; IC50 (Insulin receptor; read-out: OXA-11 IC50 (nM), Insulin receptor, cellular mechanistic, cell lysates): > 10000 nM; Fold selectivity for FAK over SRC (SRC; cell lysates): >1000×; selectivity for FAK over SRC (SRC; [23]): > 1000 fold; IC50 (SRC; read-out: OXA-11 IC50 (nM), SRC, cellular mechanistic, cell lysates): > 10000 nM; IC50 (FAK [5]): 8 nM; IC50 (FAK [6]): 18 nM; IC50 (FAK [7]): 20 nM; IC50 (FAK [8]): 32 nM; IC50 (FAK [9]): 84 nM; IC50 (pFAK [Y397] [10]): 0.8 nM; EC50 (TOV21G cells [11]): 31 nM; EC50 (IGROV1 cells [12]): 0.5 nM; inhibition of tumor growth (TOV21G tumors [13]; [24]): 77%; reduction in size of TOV21G tumors (TOV21G tumors [13]; nude mice, 20–120 mg/kg daily for 3 weeks): 22–67%; reduction of pFAK [Y397] at 24 h (pFAK [Y397] [14]; TOV21G tumors, single dose 80 or 120 mg/kg, plasma levels back to baseline): approximately 25%; suppression of pFAK [Y397] (pFAK [Y397] [14]; [24]): 61%; EC50 (pFAK [Y397] [14]; read-out: pharmacodynamic EC50 of pFAK [Y397] inhibition, total OXA-11, TOV21G tumors in mice, 4, 8 and 24 h): 102 nM; inhibition of MDA-MB-361 tumor growth over 3 weeks (MDA-MB-361 breast tumors; higher daily dose (120 mg/kg)): 95%; inhibition of MDA-MB-361 tumor growth over 3 weeks (MDA-MB-361 breast tumors; lower daily dose (40 mg/kg)): 60%; dose-limiting toxicity [15]: No dose-limiting toxicity; tolerability ([16]; 40 or 60 mg/kg daily for at least 3 weeks): well tolerated; maximum tolerated dose ([16]; OXA-11 given with DC101): 20 mg/kg; tolerable dosing ([16]; daily): 20 to 60 mg/kg; pFAK [Y397] activity in RIP-Tag2 tumors (pFAK [Y397] [17]): significantly reduced; staining for pFAK [Y397] in RIP-Tag2 tumors (pFAK [Y397] [18]): reduced to nearly undetectable levels; pFAK [Y397] immunofluorescence in liver sinusoids, less than baseline (pFAK [Y397] [18]; RIP-Tag2 mice): 86%; staining for pFAK [Y861] in RIP-Tag2 tumors (pFAK [Y861]; 2 h after one 20-mg/kg dose): reduced to nearly undetectable levels; tissue half-life of OXA-11 inhibition of pFAK [Y861] (pFAK [Y861]; RIP-Tag2 liver sinusoids, single dose 20 mg/kg): about 4 h; reduction of pFAK [Y861] staining in liver sinusoids (pFAK [Y861]; 1 h after single dose 20 mg/kg): 79%; reduction of pFAK [Y861] staining in liver sinusoids (pFAK [Y861]; 4 h after single dose 20 mg/kg): 57%; reduction of pFAK [Y861] staining in liver sinusoids (pFAK [Y861]; 6 h after single dose 20 mg/kg): 35%; mice with liver metastases visible at autopsy ([19]; 17-week old RIP-Tag2 mice after treatment for 3 weeks): 10%; size of liver micrometastases ([19]; RIP-Tag2 mice, 3 weeks treatment): about the same as in the vehicle group; Fold selectivity for FAK over RSK1/2 (RSK1/2; cell lysates): 26×; selectivity for FAK over RSK1/2 (RSK1/2; [23]): 26 fold; IC50 (RSK1/2; read-out: OXA-11 IC50 (nM), RSK1/2, cellular mechanistic, cell lysates): 260 nM; Fold selectivity for FAK over Aurora kinase A (Aurora kinase A; cell lysates): >1000×; selectivity for FAK over aurora kinase A (AURKA) (Aurora kinase A; [23]): > 1000 fold; IC50 (Aurora kinase A; read-out: OXA-11 IC50 (nM), Aurora kinase A, cellular mechanistic, cell lysates): > 10000 nM; Fold selectivity for FAK over Aurora kinase B (Aurora kinase B; cell lysates): >1000×; selectivity for FAK over aurora kinase B (AURKB) (Aurora kinase B; [23]): > 1000 fold; IC50 (Aurora kinase B; read-out: OXA-11 IC50 (nM), Aurora kinase B, cellular mechanistic, cell lysates): > 10000 nM; Fold selectivity for FAK over KDR (KDR; cell lysates): >1000×; selectivity for FAK over KDR (VEGFR-2, FLK1) (KDR; [23]): > 1000 fold; IC50 (KDR; read-out: OXA-11 IC50 (nM), KDR, cellular mechanistic, cell lysates): > 10000 nM; EC50 (TOV21G cells [20]): 9 nM; EC50 (IGROV1 cells [21]): 0.3 nM; EC50 ([22]; TOV21G, OVCAR3, OVCAR5 and IGROV1 cells (high baseline pFAK [Y397])): 0.3 to 14.5 nM; EC50 ([22]; four other cell lines with lower baseline pFAK [Y397]): > 100 nM
